Results from different studies.
Protocols differ between the studies behind these lines.
HTR5A: 5-hydroxytryptamine receptor 5A (HTR5A, Homo sapiens, UniProt P47898)
PI4KA: Phosphatidylinositol 4-kinase alpha (PI4KA, Homo sapiens, UniProt P42356)
ABHD6: Monoacylglycerol lipase ABHD6 (ABHD6, Homo sapiens, UniProt Q9BV23)

The inhibition of O=C(Nc1ccc(S(=O)(=O)N2CCC(Cl)CC2)cc1)c1ccc([N+](=O)[O-])o1 is reported as 1% (D(4) dopamine receptor (DRD4, Homo sapiens, UniProt P21917); ligand displacement, radioligand; 10 µM).
For CCN(CC)c1ccc(C2Nc3ccc(C(=O)c4ccccc4)cc3NC3=C2C(=O)CC(C)(C)C3)cc1 (stereo not drawn), the inhibition was 85% (HTR5A; ligand displacement, radioligand; 10 µM).
With O=C(c1ccc(F)cc1)N(Cc1ccccc1)C1CCCCC1 the inhibition was 1% (D(4) dopamine receptor (DRD4, Homo sapiens, UniProt P21917, del265-296); cell-free assay; 10 µM).
O=C(CSc1nc2nccnc2c(=O)n1CCc1ccccc1)Nc1nccs1 gave an inhibition of -5% (PI4KA; enzyme activity, inhibitor; 10 µM).
CCN1CC(c2ccccc2)c2cc(OC)c(OC)c3c2C1Cc1cc2c(cc1-3)OCO2 (stereo not drawn) has an inhibition of -12.1% (HTR5A; ligand displacement, radioligand; 10 µM).
With CC/C(=N\NC(=O)NCc1cccc(O)c1)c1ccc(O)c(C)c1O the inhibition was -0.1% (Mast/stem cell growth factor receptor Kit (KIT, Homo sapiens, UniProt P10721, D816Y); enzyme activity, inhibitor; 0.1 µM).
CCCNc1nc2ccccc2n1Cc1ccc(Cl)cc1 gave an inhibition of 24.8% (HTR5A; ligand displacement; 10 µM).
The inhibition of CS(=O)(=O)Nc1cccc(-c2csc(NC(=O)CSc3nc4nccnc4c(=O)n3CCc3ccccc3)n2)c1 is reported as 5% (PI4KA; enzyme activity, inhibitor; 10 µM).
For CC(C)C[C@H](NC(=O)[C@H](CC(C)C)NC(=O)CNC(=O)[C@H](C)NC(=O)[C@H](C)NC(=O)[C@H](CCCNC(=N)N)NC(=O)CNC(=O)CCCCNC(=O)[C@H](CCCCN)NC(=O)[C@H]1CCCN1C(=O)[C@H](CCCCN)NC(=O)[C@H](CCCCN)NC(=O)[C@H](CCCCN)NC(=O)[C@H](CCCCN)NC(=O)[C@H](Cc1ccc(O)cc1)NC(=O)[C@@H](N)Cc1c[nH]c2ccccc12)C(N)=O, the inhibition was 95% (Neuropeptides B/W receptor type 1 (NPBWR1, Homo sapiens, UniProt P48145); calcium signal, antagonist; 10 µM).
With O=C(CSc1nc2nccnc2c(=O)n1CCc1ccccc1)Nc1ccccc1 the inhibition was < 20% (PI4KA; enzyme activity, inhibitor; 10 µM).
Cn1cnc(Br)c1C1=CN(c2ncnc3[nH]cnc23)CCS1 gave an inhibition of 92.8% (Mitogen-activated protein kinase kinase kinase 19 (MAP3K19, Homo sapiens, UniProt Q56UN5); enzyme activity, inhibitor, radiometric; 2 µM).
For O=C(Oc1nsnc1N1CCC(Cc2ccccc2)CC1)N1CCCCC1, the inhibition was 15% (ABHD6; enzyme activity, inhibitor, fluorescence; 1 µM, lysate).
O=C1N=C(N2CCCCN2)S/C1=C\c1ccc(F)cc1O gave an inhibition of < 10% (Neurotensin receptor type 1 (NTSR1, Homo sapiens, UniProt P30989); ligand displacement, radioligand; 10 µM).
The inhibition of O=C(Oc1nsnc1N1CCC(c2ccccc2)CC1)N1CCCCC1 is reported as 41% (ABHD6; enzyme activity, inhibitor, fluorescence; 1 µM, lysate).
For N#Cc1cc(Cn2c(N3CCCC3)nc3ccccc32)ccc1F, the inhibition was -15% (HTR5A; ligand displacement; 10 µM).
